From ChEMBL document CHEMBL1157766, “Neolignans and glycosides from the stem bark of Illicium difengpi” (J Nat Prod, 2010) come the findings set out here.

The structures appear in SMILES notation. pIC50: −log10 of the molar value. The source made the active and inactive calls. The calls are words filed in the database; no cut-off is given here.

The nature of the first test: Antiinflammatory activity in rat PMNC assessed as inhibition of platelet activating factor-induced beta-glucuronidase release preincubated for 15 mins at 37 degC. Format: functional.
Details: not given
The essentials: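 Rat polymorphonuclear leukocytes (2.5 × 10^6 cells/mL) preincubated with sample (diluted from 0.1 M DMSO stock to 10^-3 M) at 37 °C for 15 min. Cytochalasin B added for 5 min, then PAF for 5 min, stopped on ice. Supernatant β-glucuronidase measured with 2.5 mM phenolphthalein glucuronic acid in 0.1 M HOAc, 37 °C, 18 h. NaOH stop, A550; inhibitory ratio versus PAF and control.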
In general, pIC50 refers to the IC50 on a negative log10 scale, so that one unit is a factor of ten. Turning to `COc1cc(O[C@@H]2O[C@H](CO[C@@H]3O[C@@H](C)[C@H](O)[C@@H](O)C3O)[C@@H](O)[C@H](O)[C@H]2O)cc(O)c1OC` (single isomer, unassigned), the negative logarithm of the IC50 (pIC50) is 5.12. `COc1cc(/C=C/CO)cc(OC)c1OC(=O)/C=C/c1ccccc1` [NEODIFENGPIN]: the pIC50 is under 4.30. Same read-out and setting: in the case of `COc1cc(CCCO)cc2c1O[C@H](C1=C[C@H](O)[C@H](O)CC1)[C@H]2CO` [DIFENGPIOL A] it was under 4.30; in that of `COc1cc([C@H](O)[C@@H](CO)Oc2c(OC)cc(CCCO)cc2OC)ccc1OC(CO)CO`, 5.79; in that of `C[C@@H]1C(=O)O[C@H]2[C@H](O)[C@@]34[C@H]5C[C@@H](C(C)(C)C)[C@]36[C@@H](OC(=O)[C@@H]6O)O[C@@]4(C(=O)O5)[C@@]12O` [GINKOLIDE B], 5.63. On the same count and under the same terms, in the case of `COc1cc(CCCO)cc2c1O[C@H]([C@]1(O)CC[C@H](OC)[C@@H](O)C1)[C@H]2CO` [DIFENGPIOL B] it was under 4.30. As for `C=CCc1cc(OC)c(O[C@@H](CO)[C@H](O)c2cc(OC)c(O)c(OC)c2)c(OC)c1`, the pIC50 was 4.61. On the same count and under the same terms, with `C[C@@H]1O[C@@H](OC[C@H]2O[C@@H](Oc3cc4c(cc3O)OCO4)[C@H](O)[C@@H](O)[C@@H]2O)C(O)[C@H](O)[C@H]1O` (single isomer, unassigned) the figure was under 4.30.

A further test can be described thus: Antioxidant activity in liver microsomes assessed as inhibition of Fe(2+)-Cys system-induced lipid peroxidation preincubated for 15 mins at 37 degC. Format: functional, Microsome.
Details: not given
The essentials: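 Sample with liver microsome suspension and 0.2 µM cysteine in 0.1 M PBS pH 7.4, 37 °C, 15 min. Peroxidation started with 50 µM FeSO4 and stopped with 20% TFA. Supernatant heated with 0.67% thiobarbituric acid in boiling water for 10 min, then A532 read. Inhibitory ratio calculated from absorbances.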
For orientation: Microsomes from liver hold many membrane-bound enzymes, among them those of drug oxidation.
`C=CCc1cc(OC)c(O[C@@H](CO)[C@H](O)c2cc(OC)c(O)c(OC)c2)c(OC)c1`: the pIC50 is 4.37.

The same test, now with this note: Microsome.
For the compound `COc1cc(O[C@@H]2O[C@H](CO[C@@H]3O[C@@H](C)[C@H](O)[C@@H](O)C3O)[C@@H](O)[C@H](O)[C@H]2O)cc(O)c1OC` (single isomer, unassigned), the inhibition entry was “inactive”. Same read-out and setting: with `COc1cc(/C=C/CO)cc(OC)c1OC(=O)/C=C/c1ccccc1` [NEODIFENGPIN] the entry was “inactive”; with `COc1cc(CCCO)cc2c1O[C@H](C1=C[C@H](O)[C@H](O)CC1)[C@H]2CO` [DIFENGPIOL A], “inactive”; with `COc1cc([C@H](O)[C@@H](CO)Oc2c(OC)cc(CCCO)cc2OC)ccc1OC(CO)CO`, “inactive”. Same read-out and setting: in the case of `COc1cc(CCCO)cc2c1O[C@H]([C@]1(O)CC[C@H](OC)[C@@H](O)C1)[C@H]2CO` [DIFENGPIOL B] it was “inactive”. The same measure, in the same setting: in the case of `C[C@@H]1O[C@@H](OC[C@H]2O[C@@H](Oc3cc4c(cc3O)OCO4)[C@H](O)[C@@H](O)[C@@H]2O)C(O)[C@H](O)[C@H]1O` (single isomer, unassigned) it was “inactive”.
